ChEMBL document CHEMBL1240465, “Prenylflavonoids and prenyl/alkyl-phloroacetophenones: synthesis and antitumour biological evaluation” (Eur J Med Chem, 2010)
pIC50: −log10 of the molar value.

What was measured:
Format in all cases: functional, cell-based
HeLa = test: Cytotoxicity against human HeLa cells after 72 hrs by XTT assay
Procedure, shortened: (§1)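 Cells grown in DMEM (A549, HT-29, HeLa) or RPMI1640 (HL-60), both with 10% heat-inactivated fetal bovine serum, were exposed to compound across a concentration range for 72 h at 37 °C in humidified air/CO₂ (19/1), then read by XTT. Measurements were in triplicate. IC50 is the concentration giving 50% proliferation inhibition versus untreated controls, reported as mean ± S.D. of three independent determinations.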

HT-29 = test: Cytotoxicity against human HT-29 cells after 72 hrs by XTT assay; conditions: HT-29, 72 h
Procedure, shortened: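 Cells grown in DMEM (A549, HT-29, HeLa) or RPMI1640 (HL-60), both with 10% heat-inactivated fetal bovine serum, were exposed to compound across a concentration range for 72 h at 37 °C in humidified air/CO₂ (19/1), then read by XTT. Measurements were in triplicate.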

HL-60 = test: Cytotoxicity against human HL60 cells after 72 hrs by XTT assay; conditions: HL-60, 72 h; procedure, shortened: as §1
A549 = test: Cytotoxicity against human A549 cells after 72 hrs by XTT assay; conditions: A549, 72 h; procedure, shortened: as §1

| Structure (SMILES) | pIC50 (HeLa) | pIC50 (HT-29) | pIC50 (HL-60) | pIC50 (A549) |
| --- | --- | --- | --- | --- |
| CC(=O)c1c(O)cc(O)cc1OC/C=C(\C)CC/C=C(\C)CCC=C(C)C | 4.51 | 4.54 | 4.51 | 4.49 |
| CC(C)=CCC/C(C)=C/COc1c(C/C=C(\C)CCC=C(C)C)c(O)c2c(=O)cc(-c3ccccc3)oc2c1C/C=C(\C)CCC=C(C)C | 4.52 | 4.49 |  | 4.54 |
| C=C1CC[C@H]2C(C)(C)CCC[C@]2(C)[C@H]1CC/C(C)=C/COc1cc(O)c2c(=O)c(OC/C=C(\C)CC[C@H]3C(=C)CC[C@H]4C(C)(C)CCC[C@]34C)c(-c3ccc(O)cc3)oc2c1 | < 4.00 | < 4.00 |  | < 4.00 |
| C=C1CC[C@H]2C(C)(C)CCC[C@]2(C)[C@H]1CC/C(C)=C/COc1cc(O)c2c(=O)c(O)c(-c3ccc(O)cc3)oc2c1 | < 4.00 | < 4.00 |  | < 4.00 |
| C=C1CC[C@H]2C(C)(C)CCC[C@]2(C)[C@H]1CC/C(C)=C/Cc1c(O)cc(O)c2c(=O)c(O)c(-c3ccc(O)cc3)oc12 | 4.52 | 4.54 |  | 4.49 |
| C=C1CC[C@H]2C(C)(C)CCC[C@]2(C)[C@H]1CC/C(C)=C/COc1c(-c2ccc(O)cc2)oc2cc(O)cc(O)c2c1=O | 4.57 | 4.52 |  | 4.59 |
| C=C1CC[C@H]2C(C)(C)CCC[C@]2(C)[C@H]1CC/C(C)=C/COc1cc(O)c2c(=O)c(OC/C=C(\C)CC[C@H]3C(=C)CC[C@H]4C(C)(C)CCC[C@]34C)c(-c3ccc(OC)cc3)oc2c1 | < 4.00 | < 4.00 |  | < 4.00 |
| C=C1CC[C@H]2C(C)(C)CCC[C@]2(C)[C@H]1CC/C(C)=C/COc1cc(O)c2c(=O)c(O)c(-c3ccc(OC)cc3)oc2c1 | < 4.00 | < 4.00 |  | < 4.00 |
| C=C1CC[C@H]2C(C)(C)CCC[C@]2(C)[C@H]1CC/C(C)=C/Cc1c(O)cc(O)c2c(=O)c(O)c(-c3ccc(OC)cc3)oc12 | < 4.00 | < 4.00 |  | < 4.00 |
| C=C1CC[C@H]2C(C)(C)CCC[C@]2(C)[C@H]1CC/C(C)=C/COc1c(-c2ccc(OC)cc2)oc2cc(O)cc(O)c2c1=O | 4.52 | 4.49 |  | 4.52 |
| CC(=O)c1ccc(C)cc1O | < 4.00 | < 4.00 | < 4.00 | < 4.00 |
| CC(=O)c1c(O)cc(O)c2c1OC(C)(C)CC2 | < 4.00 | < 4.00 | < 4.00 | < 4.00 |
| CC(=O)c1c(O)cc2c(c1O)CCC(C)(C)O2 | < 4.00 | < 4.00 | < 4.00 | < 4.00 |
| CC(=O)c1c(O)cc(OCC=C(C)C)cc1O | 4.52 | 4.51 | 4.49 | < 4.00 |
| CC(=O)c1c(O)cc(O)cc1OCC=C(C)C | < 4.00 | < 4.00 | < 4.00 | < 4.00 |
| CC(=O)c1c(O)cc(O)c(CC=C(C)C)c1O | 4.55 | 4.52 | 4.49 | 4.54 |
| CCCCCCCC/C=C\CCCCCCCCOc1cc(O)c(C(C)=O)c(OCCCCCCCC/C=C\CCCCCCCC)c1 | < 4.00 | < 4.00 | < 4.00 | < 4.00 |
| CC(C)=CCC/C(C)=C/COc1cc(O)c2c(=O)c(OC/C=C(\C)CCC=C(C)C)c(-c3ccc(O)cc3)oc2c1 | < 4.00 | 4.51 |  | < 4.00 |
| CC(C)=CCC/C(C)=C/Cc1c(O)cc(O)c2c(=O)c(O)c(-c3ccc(O)cc3)oc12 | 4.52 | 4.52 |  | 4.59 |
| CC(C)=CCC/C(C)=C/COc1c(-c2ccc(O)cc2)oc2cc(O)cc(O)c2c1=O | 4.64 | 4.60 |  | 4.57 |
| CC(=O)c1c(O)c2c(c3c1OC(C)(C)CC3)OC(C)(C)CC2 | < 4.00 | 4.49 | 4.51 | < 4.00 |
| CC(=O)c1c(O)c(CC=C(C)C)c(O)c(CC=C(C)C)c1O | < 4.00 | < 4.00 | < 4.00 | < 4.00 |
| CC(=O)c1c(O)c(C/C=C(\C)CCC=C(C)C)c(O)c(C/C=C(\C)CCC=C(C)C)c1O | 4.51 | 4.70 | 4.72 | 4.49 |
